Measurements published in ChEMBL document CHEMBL4834426, “Antimalarial Benzimidazole Derivatives Incorporating Phenolic Mannich Base Side Chains Inhibit Microtubule and Hemozoin Formation: Structure-Activity Relationship and In Vivo Oral Efficacy Studies” (J Med Chem, 2021).

How the values were obtained:
[1] = test system: Plasmodium falciparum; assay: Antimalarial activity against asexual blood stage drug-sensitive Plasmodium falciparum NF54 infected in erythrocytes assessed as reduction in parasitemia incubated up to 72 hrs by [3H]hypoxanthine incorporation assay; assay type: functional, organism-based
How it was run: (§1)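 [³H]-Hypoxanthine incorporation assay (modified) on asexual blood-stage P. falciparum in vitro. IC₅₀ values are means of ≥2 independent experiments.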

[2] = test system: Plasmodium falciparum; assay: Antimalarial activity against asexual blood stage multi drug-resistant Plasmodium falciparum K1 infected in erythrocytes assessed as reduction in parasitemia incubated up to 72 hrs by [3H]hypoxanthine incorporation assay; assay type: functional, organism-based; how it was run: as §1
[3] = Resistance index, ratio of IC50 for antimalarial activity against asexual blood stage multi drug-resistant Plasmodium falciparum K1 to IC50 for antimalarial activity against asexual blood stage drug-sensitive Plasmodium falciparum NF54; assay type: functional
How it was run: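 Resistance index is IC₅₀(K1)/IC₅₀(NF54). Both IC₅₀s came from the [³H]-hypoxanthine incorporation assay, as means of ≥2 independent experiments.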

[4] = test system: Plasmodium falciparum; assay: Antiplasmodial activity against […] Plasmodium falciparum NF54 early gametocytes transfected with GFP-Luc […] at 5 uM incubated for 48 hrs by microscopy based luciferase reporter gene assay relative to control; assay type: functional
How it was run: (§2)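 NF54-Pfs16-GFP-Luc gametocytes, assays set up day 5 (early, stage II/III) or day 10 (late, stage IV/V). Culture at 2−3% gametocytemia, 1.5% hematocrit, 48 h drug exposure at 37 °C under 90% N₂/5% O₂/5% CO₂. Lysates mixed with luciferin; bioluminescence read with 10 s integration. Dual-point: one biological repeat in technical triplicate. Methylene blue (5 μM) reference.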

[5] = test system: Plasmodium falciparum; assay: Antiplasmodial activity against […] Plasmodium falciparum NF54 early gametocytes transfected with GFP-Luc […] at 1 uM incubated for 48 hrs by microscopy based luciferase reporter gene assay relative to control; assay type: functional; how it was run: as §2
[6] = test system: Plasmodium falciparum; assay: Antiplasmodial activity against […] Plasmodium falciparum NF54 late gametocytes transfected with GFP-Luc […] at 5 uM incubated for 48 hrs by microscopy based luciferase reporter gene assay relative to control; assay type: functional; how it was run: as §2
[7] = test system: Plasmodium falciparum; assay: Antiplasmodial activity against […] Plasmodium falciparum NF54 late gametocytes transfected with GFP-Luc […] at 1 uM incubated for 48 hrs by microscopy based luciferase reporter gene assay relative to control; assay type: functional; how it was run: as §2
[8] = test system: CHO; assay: Cytotoxicity against CHO cells assessed as inhibition of cell viability by MTT assay; assay type: cell-based; details: Cricetulus griseus
[9] = Selectivity index, ratio of IC50 for Cytotoxicity against CHO cells assessed as inhibition of cell viability by MTT assay to IC50 for antimalarial activity against asexual blood stage Plasmodium falciparum NF54 assessed as reduction in parasitemia incubated up to 72 hrs by [3H]hypoxanthine incorporation assay; assay type: toxicity, cell-based; details: hamster, read-out: Selectivity Index
How it was run: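 Selectivity index is IC₅₀(CHO)/IC₅₀(NF54). […] IC₅₀ came from nonlinear dose-response fitting. Parasite IC₅₀ came from the [³H]-hypoxanthine assay.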

| Structure (SMILES) | IC50 [1] [nM] | IC50 [2] [nM] | Ratio IC50 [3] | inhibition at 5 µM [4] [%] | inhibition at 1 µM [5] [%] | inhibition at 5 µM [6] [%] | inhibition at 1 µM [7] [%] | IC50 [8] [nM] | selectivity ratio at 72 h [9] |
| --- | --- | --- | --- | --- | --- | --- | --- | --- | --- |
| CCN(CC)Cc1ccc(Nc2nc3ccccc3n2Cc2ccc(F)cc2)cc1O | 640 | 1280 | 2 | 15 | 12 | 36 | 31 | 45800 | 71.5 |
| CC(C)(C)NCc1cc(Cl)cc(Nc2nc3ccccc3[nH]2)c1O | 270 | 630 | 2.33 | 0 | 0 | 0 | 0 | > 50000 | > 185 |
| CCN(CC)Cc1ccc(C)c(Nc2nc3ccccc3n2Cc2ccc(F)cc2)c1O | 2270 | 1320 | 0.58 | 24 | 14 | 39 | 0 | > 50000 | > 22 |
| CCN(CC)Cc1ccc(Nc2nc3ccccc3[nH]2)cc1O | 1880 | > 10000 | > 5.32 | – | – | – | – | > 50000 | > 26 |
| Cc1cc(CN)c(O)c(Nc2nc3ccccc3n2Cc2ccc(C(F)(F)F)cc2)c1 | 5470 | – | – | 38 | 20 | 0 | 0 | 47600 | 10.4 |
| CCN(CC)Cc1cccc(Nc2nc3ccccc3n2Cc2ccc(C#N)cc2)c1O | 1000 | 660 | 0.66 | 69 | 47 | 43 | – | > 50000 | > 50 |
| Cc1cc(CNC(C)(C)C)c(O)c(Nc2nc3c(Cl)cc(Cl)cc3[nH]2)c1 | 220 | 400 | 1.81 | 0 | 0 | 0 | 0 | 25800 | 117 |
| CN(C)c1ccc2nc3ccc(N(C)C)cc3[s+]c2c1 [METHYLENE BLUE ANHYDROUS] | – | – | – | – | 93 | – | 90 | – | – |
| CCN(CC)Cc1cc(C)cc(Nc2nc3ccccc3[nH]2)c1O | 230 | 420 | 1.83 | 44 | 1 | 37 | – | > 50000 | > 217 |
| CCN(CC)Cc1cccc(Nc2nc3ccccc3[nH]2)c1O | 560 | 770 | 1.38 | 0 | 3 | 34 | – | > 50000 | > 89 |
| CCN(CC)Cc1cc(Nc2nc3ccccc3n2Cc2ccc(F)cc2)ccc1O | 680 | 1950 | 2.87 | 59 | 33 | 39 | 11 | 12000 | 17.6 |
| Cc1cc(CNC(C)(C)C)c(O)c(Nc2nc3ccccc3[nH]2)c1 | 200 | 790 | 3.95 | 47 | 0 | 39 | 22 | 33300 | 166 |
| CCN(CC)Cc1cc(Nc2nc3ccccc3n2Cc2ccc(C#N)cc2)ccc1O | 470 | 1970 | 4.19 | 23 | 20 | 35 | – | > 50000 | > 106 |
| CCN(CC)Cc1cc(Nc2nc3ccccc3[nH]2)ccc1O | 800 | 7270 | 9.09 | 9 | 30 | 28 | 0 | > 50000 | > 62 |
| CCN(CC)Cc1ccc(C)c(Nc2nc3ccccc3n2Cc2ccc(C(F)(F)F)cc2)c1O | 2880 | 940 | 0.33 | 90 | 18 | 43 | 29 | 33900 | 11.8 |
| CCN(CC)Cc1ccc(Nc2nc3ccccc3n2Cc2ccc(C(F)(F)F)cc2)cc1O | 470 | 870 | 1.85 | 41 | 36 | 24 | 2 | 41500 | 88.3 |
| CCN(CC)Cc1ccc(Nc2nc3ccccc3n2Cc2ccc(C#N)cc2)cc1O | 370 | 760 | 2.05 | 44 | 38 | 21 | – | 39000 | 106 |
| CCN(CC)Cc1ccc(C)c(Nc2nc3ccccc3[nH]2)c1O | 860 | 1620 | 1.88 | 32 | 3 | 31 | 34 | > 50000 | > 58 |
| CC(C)(C)NCc1cc(C(C)(C)C)cc(Nc2nc3ccccc3[nH]2)c1O | 80 | 250 | 3.12 | 56 | 30 | 0 | 0 | 30500 | > 380 |
| CCN(CC)Cc1cc(C)cc(Nc2nc3ccccc3n2Cc2ccc(C#N)cc2)c1O | 650 | 460 | 0.71 | 98 | 39 | 52 | 15 | 14200 | 21.8 |
| CCN(CC)Cc1cc(Nc2nc3ccccc3n2Cc2ccc(C(F)(F)F)cc2)ccc1O | 390 | 1690 | 4.33 | 48 | 34 | 45 | 31 | 17500 | 44.9 |
| CC(C)(C)NCc1cc(Cl)cc(Nc2nc3cc(F)c(F)cc3[nH]2)c1O | 260 | 530 | 2.4 | 16 | 0 | 0 | 0 | 39700 | 153 |
| Cc1cc(CNC(C)(C)C)c(O)c(Nc2nc3cc(F)c(F)cc3[nH]2)c1 | 260 | 830 | 3.19 | 31 | 0 | 0 | 0 | 16600 | 64 |
| CC(C)(C)NCc1cc(C(C)(C)C)cc(Nc2nc3cc(F)c(F)cc3[nH]2)c1O | 150 | 280 | 1.87 | 0 | 0 | 0 | 0 | 34200 | 228 |
